Reference: ChEMBL document CHEMBL3621114, “Design and Synthesis of Non-Peptide, Selective Orexin Receptor 2 Agonists” (J Med Chem, 2015)
Active and inactive are the calls of the source. No cut-off for these calls is given here.

Experiments:
[1] = biological target: T1, Orexin/Hypocretin receptor type 1 (Homo sapiens) (UniProt O43613); assay: Agonist activity at human OX1R expressed in CHOK1 cells by calcium mobilization assay relative to orexin-A; format: functional, cell-based; details: CHO-K1
T1 sequence (whole entry): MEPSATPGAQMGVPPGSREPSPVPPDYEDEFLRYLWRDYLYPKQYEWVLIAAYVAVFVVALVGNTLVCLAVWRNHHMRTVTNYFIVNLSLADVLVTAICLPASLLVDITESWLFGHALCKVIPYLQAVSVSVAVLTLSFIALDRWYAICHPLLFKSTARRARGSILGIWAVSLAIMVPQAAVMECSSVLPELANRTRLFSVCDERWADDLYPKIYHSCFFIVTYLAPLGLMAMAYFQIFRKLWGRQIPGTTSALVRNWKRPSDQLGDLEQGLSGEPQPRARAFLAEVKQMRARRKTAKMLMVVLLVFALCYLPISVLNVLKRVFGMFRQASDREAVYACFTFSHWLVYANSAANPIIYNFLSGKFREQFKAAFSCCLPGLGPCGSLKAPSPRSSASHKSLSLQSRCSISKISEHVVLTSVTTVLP

Orexin receptor type 2 [2] = biological target: T2, Orexin receptor type 2 (Homo sapiens, UniProt O43614); assay: biochemical
T2 sequence (O43614 whole entry): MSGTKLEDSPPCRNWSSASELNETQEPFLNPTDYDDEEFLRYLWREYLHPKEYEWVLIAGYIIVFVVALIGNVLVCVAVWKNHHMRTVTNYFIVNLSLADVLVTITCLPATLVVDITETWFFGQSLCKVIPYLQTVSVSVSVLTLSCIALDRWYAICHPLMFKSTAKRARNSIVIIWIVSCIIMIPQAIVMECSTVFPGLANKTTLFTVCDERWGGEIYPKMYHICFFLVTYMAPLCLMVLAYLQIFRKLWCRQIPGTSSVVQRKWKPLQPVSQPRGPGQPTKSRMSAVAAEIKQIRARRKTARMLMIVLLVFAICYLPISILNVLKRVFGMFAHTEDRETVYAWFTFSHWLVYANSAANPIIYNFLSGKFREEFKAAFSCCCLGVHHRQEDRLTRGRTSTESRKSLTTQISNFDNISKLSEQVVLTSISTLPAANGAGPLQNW

[3] = biological target: T3, Orexin/Hypocretin receptor type 1 (Homo sapiens, UniProt O43613); assay: Agonist activity at human OX1R expressed in CHOK1 cells by calcium mobilization assay; format: functional, cell-based, CHO-K1
T3 sequence (O43613 whole entry): T1 sequence (whole entry)

CHO-K1 = assay: Selectivity index, ratio of EC50 for human OX1R expressed in CHOK1 cells to EC50 for human OX2R expressed in CHOK1 cells; format: cell-based
Orexin receptor type 2 [4] = biological target: T2, Orexin receptor type 2; assay: Agonist activity at human OX2R expressed in CHOK1 cells by calcium mobilization assay
[5] = biological target: T4, Orexin receptor type 2 (Homo sapiens) (UniProt O43614); assay: Agonist activity at human OX2R expressed in CHOK1 cells at 10 uM by calcium mobilization assay relative to orexin-A; details: CHO-K1
T4 sequence (whole entry): T2 sequence (O43614 whole entry)

[6] = biological target: T4, Orexin receptor type 2 (Homo sapiens); assay: Agonist activity at human OX2R expressed in CHOK1 cells at 1 uM by calcium mobilization assay relative to orexin-A; format: functional, cell-based; details: CHO-K1
[7] = biological target: T4, Orexin receptor type 2 (Homo sapiens); assay: Agonist activity at human OX2R expressed in CHOK1 cells at 10 uM by NFAT-response luciferase reporter gene assay relative to orexin-A; format: cell-based; details: CHO-K1
[8] = biological target: T4, Orexin receptor type 2 (Homo sapiens); assay: Agonist activity at human OX2R expressed in CHOK1 cells at 10 uM by calcium mobilization assay relative to orexin-A; format: functional, cell-based; details: CHO-K1
Mus musculus [9] = assay: Induction of wakefullness in C57BL/6J mouse assessed as increase in wake time by measuring EEG/EMG signals at 260 nmol, icv dosed on every other day during light phase; format: functional
Outline: (§1)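 Intracerebroventricular injection during the light phase, given at 6 h into the light phase (ZT6). Saline was the vehicle control. Sleep/wake states were scored from EEG/EMG recordings, and the read-out was cumulative time awake within 2 h after dosing. Wild-type C57BL/6J mice and OX1R/OX2R double-knockout mice were used.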

Mus musculus [10] = assay: Induction of wakefullness in OX1R/OX2R double knock out C57BL/6J mouse assessed as increase in wake time by measuring EEG/EMG signals at 260 nmol, icv dosed on every other day during light phase; format: functional, organism-based; outline: as §1
Mus musculus [11] = assay: Induction of wakefullness in C57BL/6J mouse assessed as EEG/EMG signals at 32 to 260 nmol, icv dosed on every other day during light phase; format: functional, organism-based; outline: as §1
Orexin receptor type 2 [12] = biological target: T2, Orexin receptor type 2; assay: Agonist activity at human OX2R expressed in CHOK1 cells by NFAT-response luciferase reporter gene assay; format: cell-based; details: cho-k1
[13] = biological target: T4, Orexin receptor type 2 (Homo sapiens); assay: Agonist activity at human OX2R expressed in CHOK1 cells at 5 uM by NFAT-response luciferase reporter gene assay relative to orexin-A; format: cell-based; details: CHO-K1
[14] = biological target: T4, Orexin receptor type 2 (Homo sapiens); assay: Agonist activity at human OX2R expressed in CHOK1 cells at 5 uM by calcium mobilization assay relative to orexin-A; format: functional, cell-based; details: CHO-K1
[15] = Stability in pH 8.0 buffer; format: physicochemical

COc1ccc(-c2cccc(C(=O)N(C)C)c2)cc1S(=O)(=O)Nc1cccc(NCCNC(=O)c2cccc(C)c2)c1
Emax [1]: 100%
Ki (Orexin receptor type 2 [2]): 770 nM

COc1cccc(C(=O)NCCNc2cccc(NS(=O)(=O)c3cc(-c4cccc(C(=O)N(C)C)c4)ccc3OC)c2)c1
EC50 ([3]; read-out: EC50): 9250 nM
Emax [1]: 49%
Ratio EC50 (CHO-K1): 280

COc1ccccc1C(=O)NCCNc1cccc(NS(=O)(=O)c2cc(-c3ccccc3)ccc2OC)c1
EC50 (Orexin receptor type 2 [4]): > 10000 nM
Emax [5]: 48%

COc1ccccc1C(=O)NCCNc1cccc(NS(=O)(=O)c2cc(-c3cccc(C(=O)N(C)C)c3)ccc2OC)c1
Emax [6]: 74%
EC50 ([3]; read-out: EC50): 5230 nM
Emax [1]: 46%
Ratio EC50 (CHO-K1): 105

COc1ccc(-c2cccc(C(=O)N(C)C)c2)cc1S(=O)(=O)Nc1cccc(NCCNC(=O)c2ccccc2)c1
EC50 (Orexin receptor type 2 [4]): > 10000 nM

CNC(=O)c1cccc(-c2ccc(OC)c(S(=O)(=O)Nc3cccc(NCCNC(=O)c4ccccc4OC)c3)c2)c1
Emax [6]: 98%

COc1ccccc1C(=O)NCCNc1ccc(NS(=O)(=O)c2cc(C(C)C)c(C)cc2OC)cc1
Efficacy [7]: 18%
Efficacy [8]: 12%

COc1ccc(-c2cccc(C(=O)N(C)C)c2)cc1S(=O)(=O)Nc1cccc(NCCNC(=O)c2ccccc2Cl)c1
EC50 ([3]; read-out: EC50): 6130 nM
Emax [1]: 50%
Ratio EC50 (CHO-K1): 198

COc1cccc(-c2ccc(OC)c(S(=O)(=O)Nc3cccc(NCCNC(=O)c4ccccc4OC)c3)c2)c1
Emax [6]: 54%
EC50 (Orexin receptor type 2 [4]): 800 nM

COc1ccccc1C(=O)NCCNc1cccc(NS(=O)(=O)c2cc(-c3cccc(C(=O)N4CCC4)c3)ccc2OC)c1
EC50 (Orexin receptor type 2 [4]): 235 nM
Emax [5]: 85%

COc1ccc(-c2cccc(C(=O)N(C)C)c2)cc1S(=O)(=O)Nc1cccc(NCCNC(=O)c2ccccc2N(C)C)c1 [listing 1 of 2 here]
EC50 ([3]; read-out: EC50): 2750 nM
EC50 (Orexin receptor type 2 [4]): 28 nM

COc1ccccc1C(=O)NCCNc1cccc(NS(=O)(=O)c2cc(-c3cccc(F)c3)ccc2OC)c1
EC50 (Orexin receptor type 2 [4]): > 10000 nM
Emax [5]: 47%

COc1ccccc1C(=O)N[C@H]1CC[C@H](CNS(=O)(=O)c2cc(C(C)C)c(C)cc2OC)CC1
Efficacy [7]: 24%
Efficacy [8]: inactive

COc1ccccc1C(=O)N1CCC(CNS(=O)(=O)c2cc(C(C)C)c(C)cc2OC)CC1
Efficacy [7]: 16%
Efficacy [8]: inactive

COc1ccc(-c2cccc(C(=O)N(C)C)c2)cc1S(=O)(=O)Nc1cccc(NCCNC(=O)c2ccccc2N(C)C)c1.Cl
Time (Mus musculus [9]): 53 min

COC(=O)c1cccc(-c2ccc(OC)c(S(=O)(=O)Nc3cccc(NCCNC(=O)c4ccccc4OC)c3)c2)c1
EC50 (Orexin receptor type 2 [4]): > 10000 nM
Emax [5]: 49%

COc1ccccc1C(=O)NCCNc1cccc(NS(=O)(=O)c2cc(-c3cccnc3)ccc2OC)c1
Emax [5]: 88%

COc1ccccc1C(=O)NCCNc1cccc(NS(=O)(=O)c2cc(C(C)C)c(C)cc2OC)c1
Efficacy [7]: 33%
Efficacy [8]: 22%

COc1ccc(-c2cccc(C(=O)N(C)C)c2)cc1S(=O)(=O)Nc1cccc(NCCNC(=O)c2ccccc2N(C)C)c1 [listing 2 of 2 here]
Emax [1]: 55%
Activity (Mus musculus [10]): inactive
Activity (Mus musculus [11]): Dose-dependent effect

COc1ccccc1C(=O)NCCNc1cc(C)ccc1NS(=O)(=O)c1cc(C(C)C)c(C)cc1OC
Efficacy [7]: 9%
Efficacy [8]: inactive

COc1ccc(-c2cccc(C(=O)N(C)C)c2)cc1C(=O)Nc1cccc(NCCNC(=O)c2cccc(C)c2)c1
EC50 (Orexin receptor type 2 [12]): Not Active
EC50 ([3]; cho-k1): Not Active

Cc1ccc(S(=O)(=O)n2nc(OC(=O)c3c(-c4ccccc4Cl)noc3C)cc2N)cc1
Efficacy [13]: 36%
Efficacy [14]: inactive
Stability [15]: Unstable

COc1ccc(-c2cccc(C(=O)N(C)C)c2)cc1S(=O)(=O)Nc1cccc(NCCNC(=O)c2cccc(Cl)c2)c1
EC50 ([3]; read-out: EC50): 5720 nM
Emax [1]: 73%
Ratio EC50 (CHO-K1): 60
EC50 (Orexin receptor type 2 [4]): 94 nM

COc1ccccc1C(=O)NCCNc1cccc(NS(=O)(=O)c2cc(-c3cccc(N)c3)ccc2OC)c1
EC50 (Orexin receptor type 2 [4]): > 1000 nM
Emax [5]: 73%
